Diaphorase inh – diaphorase inhibitors and chemical oxidizers, primary screen, counter-screen for diaphorase-coupled primary assays, biochemical, uHTS, resorufin fluorescence. diaphorase resazurin-to-resorufin fluorescence, NADH, 16 min; bacterial (C. kluyveri) enzyme, not human. 190,000 tested, 0.69% active. inhibition, % at 20 µM;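 active = primary screen inhibition at 20 µM above a set limit, cut at about 50% in these data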;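 also: plate controls were DMSO with full reaction for no effect and wells lacking NADH for full effect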
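Assay system: diaphorase enzyme from Clostridium kluyveri; Input: enzyme working solution with 0.14 U/mL diaphorase; Timing: 16 min at room temperature; Technique: resorufin fluorescence, excitation 544 nm, emission 590 nm; Benchmarks: positive control minus NADH, DMSO neutral control.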
HKDC1 inh – HKDC1 hexokinase inhibitors, primary screen, biochemical, fluorescence, uHTS; recombinant HKDC1, G6PDH/diaphorase resazurin coupled fluorescence; inhibition, % at 20 µM; 340,000 tested, 0.16% active;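 active = inhibition above about 35% when tested at 20 µM, limit read from the data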;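 also: plate controls were DMSO wells with enzyme for no effect and DMSO wells lacking enzyme for full effect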
Target sequence (Q2TB90 whole entry, looked up): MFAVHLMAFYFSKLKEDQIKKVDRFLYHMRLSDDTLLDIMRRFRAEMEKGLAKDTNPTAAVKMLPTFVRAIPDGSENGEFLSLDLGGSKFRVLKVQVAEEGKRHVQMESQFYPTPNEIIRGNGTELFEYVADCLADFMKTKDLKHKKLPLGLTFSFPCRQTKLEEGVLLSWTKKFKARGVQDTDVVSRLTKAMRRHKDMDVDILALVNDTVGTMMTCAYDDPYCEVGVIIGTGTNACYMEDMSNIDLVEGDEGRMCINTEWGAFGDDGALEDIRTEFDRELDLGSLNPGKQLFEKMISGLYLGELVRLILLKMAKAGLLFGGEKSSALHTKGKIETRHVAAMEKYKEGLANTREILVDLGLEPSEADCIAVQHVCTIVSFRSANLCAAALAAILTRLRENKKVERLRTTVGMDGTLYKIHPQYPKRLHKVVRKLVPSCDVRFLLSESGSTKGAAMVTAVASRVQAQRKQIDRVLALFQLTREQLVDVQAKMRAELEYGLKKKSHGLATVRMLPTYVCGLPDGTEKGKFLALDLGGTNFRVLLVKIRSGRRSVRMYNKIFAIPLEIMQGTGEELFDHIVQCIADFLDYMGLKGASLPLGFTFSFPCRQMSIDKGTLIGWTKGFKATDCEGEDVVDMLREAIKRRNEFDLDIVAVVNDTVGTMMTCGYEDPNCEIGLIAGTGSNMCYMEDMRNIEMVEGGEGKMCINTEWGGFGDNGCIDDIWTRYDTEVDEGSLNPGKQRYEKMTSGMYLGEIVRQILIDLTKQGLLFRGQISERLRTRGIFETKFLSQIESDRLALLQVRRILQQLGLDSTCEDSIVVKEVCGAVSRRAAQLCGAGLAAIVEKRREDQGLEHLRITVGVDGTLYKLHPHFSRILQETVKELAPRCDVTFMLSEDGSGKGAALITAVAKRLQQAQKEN
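Assay system – recombinant HKDC1 (HK5) hexokinase enzyme, produced in-house · Input – HKDC1 at 5 µg/mL · Reagent – glucose plus 1 mM ATP as hexokinase substrates · Timing – 90 min reaction incubation at room temperature, dark · Measured by – G6PDH/diaphorase-coupled fluorescence, 1 mM NADP, 100 µM resazurin, 525/613 nm · Benchmarks – DMSO-enzyme wells negative, buffer-substituted wells positive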
Diaph act CS – compounds boosting diaphorase resazurin reduction – biochemical, uHTS, resorufin fluorescence, counter-screen for diaphorase-coupled primary assays, primary screen | Diaphorase/resazurin coupled assay, 16 min; active compounds read high; 1 = vehicle wells, 0 = NADH-free wells | activation factor at 20 µM | 190,000 tested, 0.005% active;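 active = diaphorase activity raised at least twofold by the compound at 20 µM; inactive = activation factor below 2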
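Assay system: bacterial diaphorase enzyme (C. kluyveri) / Input: enzyme 0.07 U/mL final / Medium: 50 mM HEPES pH 7.4 with 4.542 mM MgCl2, 0.005% Tween 20 / Doses: single compound dose of 20 µM, 1% DMSO final / Incubation: 16 min enzyme reaction, ambient temperature / Signal: fluorescence, excitation 544 nm and emission 590 nm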
PfG6PD inh – PfG6PD enzyme inhibitors, primary screen, biochemical, fluorescence intensity, uHTS; inhibition, % at 20 µM; AID 504690, 2011; glucose-6-phosphate dehydrogenase-6-phosphogluconolactonase (Plasmodium falciparum 3D7); 350,000 tested, 0.78% active; PfGluPho enzyme, NADPH resazurin-diaphorase fluorescence;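 active = inhibition reaching at least a set limit at 20 µM in the primary screen, cut at about 59% in these data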;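 also: 0% = DMSO wells with substrate and 100% = DMSO wells lacking glucose-6-phosphate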
G6PDH CS – L. mesenteroides G6PDH inhibitors, counter-screen for G6PDH-coupled screening assays, biochemical, Leuconostoc mesenteroides enzyme; glucose-6-phosphate dehydrogenase [Leuconostoc mesenteroides]; Purified L. mesenteroides G6PDH, diaphorase/resazurin coupled fluorescence, 45 min; inhibition, % at 5 µM; 200,000 tested, 0.12% active; AID 1020, 2008; in the data active = inhibition above about 50%
HKDC1 act conf2 – HKDC1 hexokinase activators, confirmation, biochemical, single concentration | inhibition, % at 20 µM | recombinant HKDC1, G6PDH/diaphorase resazurin fluorescence; active compounds read low | shares compounds with HKDC1 inh | 740 tested, 14% active;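 active = inhibition at or below a set negative limit, negative inhibition meaning the enzyme was activated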
* marks the source's active call; other numbers are inactive results; / = no result given. In the library only some 1.3% were active in any assay of this set; here they are far more common.

SMILES | Diaphorase inh | HKDC1 inh | Diaph act CS | PfG6PD inh | G6PDH CS | others
COc1ccccc1CCNC(=O)CCC(=O)N1CC2C[C@@H](C1)Cn1c2cccc1=O | / | -12 | / | 1 | /
COc1ccc(OC)c(N2C(=O)/C(=C/c3ccco3)C(=O)NC2=S)c1 | / | 82* | / | 19 | / | HKDC1 act conf2=77
CCN(CCCl)c1cc(CN(C)C)cc(NC(=O)c2ccc(C(=O)Nc3cc(CN(C)C)cc(N(CC)CCCl)c3)cc2)c1 | / | -4 | / | 29 | /
Oc1ccc(CC2CC3CCN2CC3)cc1O (centres undefined) | 53* | -2 | 0.5 | -1 | 40
O=C(N/N=C\C1C(=O)NC(=S)N(c2ccccc2)C1=O)c1ccc(O)cc1 (centres undefined) | 65* | -7 | 0.3 | -10 | 21
CCn1nc(-c2ccccc2)nc2c(=O)n(C)c(=O)nc1-2 | -44 | -83 | 1.4 | 95* | 59*
O=C1CC=C2C3CC4N(CCC45c4cc(O)c(O)cc4N1C25)CC3=CCBr (centres undefined) | / | 45* | / | 126* | / | HKDC1 act conf2=26
O=C(N/N=C/c1c(O)n(C2CC2)c(=S)[nH]c1=O)c1ccccc1O | 66* | 3 | 0.3 | -37 | 17
COc1ccc2[nH]cc(CCN)c2c1 | 1 | -4 | 1 | -3 | -2
Cc1nn(CCC#N)c2c1P(=S)(N1CCCC1)OC(c1ccc(F)cc1)=N2 (centres undefined) | 17 | -11 | 0.8 | 65* | 16
Cc1cc(C)nc(NC2=NCCS2)n1 | 6 | 3 | 0.9 | -10 | 5
CC1C(C)N1CC(O)Cn1ccnc1[N+](=O)[O-] (centres undefined) | / | -3 | / | -9 | /
N#CC(C#N)=C(C#N)c1ccc(Nc2ccccc2)cc1 | / | 29 | / | 9 | /
O=C1NC(=O)C(=Cc2ccc(-c3ccc(S(=O)(=O)N4CCOCC4)cc3)o2)C(=O)N1 | / | 8 | / | 73* | /
CN(C)c1cccc2c(C#N)ccc(N(C)C)c12 | 72* | 2 | 0.3 | 8 | 11
Cc1nc2ccccc2c(=O)n1-c1ccccc1[N+](=O)[O-] | 25 | -15 | 0.7 | 0 | 2
NC(=O)c1ccc(N=Nc2c(O)[nH]c(=O)[nH]c2=O)cc1 | 1 | / | 1 | / | -10
CCCCCCCCCOc1ccc2[nH]cc(CCN)c2c1 | -227 | / | 3.3* | / | 0
COc1cc(C2c3cc4c(c(O)c3CC3COC(=O)C32)OCO4)cc(OC)c1OC (centres undefined) | / | -2 | / | 21 | /
COc1c2c(cc3c1OCO3)CC[N+](C)=C2 | 83* | -10 | 0.2 | 0 | 10
Cc1ccc2c(c1)=C/C(=C\c1c(O)[nH]c(=S)[nH]c1=O)C(=O)N=2 | 54* | / | 0.5 | / | -14
O=C1NC(=O)C(=Cc2ccc(-c3ccc(Cl)cc3)o2)C(=O)N1 | / | 26 | / | 77* | /
CCc1c(C)nc(N)nc1N1N=C1SCC(=O)OC | 77* | -6 | 0.2 | -5 | 6
CC(=O)c1ccc2c(c1)C1C(Cl)C(Sc3ccccc3[N+](=O)[O-])CC1C(c1ccccc1[N+](=O)[O-])N2 (centres undefined) | 63* | 16 | 0.4 | 59* | 10
CC(=O)c1ccc2c(c1)C1C(Cl)C(Sc3ccccc3[N+](=O)[O-])CC1C(c1ccccc1)N2 (centres undefined) | 21 | 9 | 0.8 | 34 | -21
SMILES | Diaphorase inh | HKDC1 inh | Diaph act CS | PfG6PD inh | G6PDH CS | others
N#CC1=C(N)Oc2c(c(=O)sc3ccccc23)C1c1ccncc1 (centres undefined) | 9 | -58 | 0.9 | -39 | 4 | HKDC1 act conf2=-22
COc1ccc(-c2nc3ccccc3c(=O)n2-c2ccc(OC)cc2)cc1 | 9 | -5 | 0.9 | 14 | 12
Oc1ccc(C[C@H]2NCCc3cc(O)c(O)cc32)cc1O | / | 7 | / | 53 | /
CCCOc1ccc(N2C(=O)CC(N3CC=C(c4ccccc4)CC3)C2=O)cc1 (centres undefined) | 9 | -14 | 0.9 | 13 | 6
O=c1[nH]c(O)c(N=Nc2cc([N+](=O)[O-])ccc2O)c(=O)[nH]1 | 66* | 9 | 0.3 | -13 | 42
CN1CC[C@@]2(C)c3cc(O)ccc3N(C)C2O1 (some centres undefined) | / | 16 | / | 64* | /
CC(C)N1CCN(Cc2cc3c(cc2Cl)OCO3)CC1CCO (centres undefined) | / | 0 | / | 7 | /
COc1ccc(C(=O)CC2(CC(=O)c3ccc(OC)cc3)C(=O)N(C)C(=O)N(C)C2=O)cc1 | 5 | -2 | 0.9 | -7 | 2
Cc1ccc(-n2c(O)c(C=NC3CCCC3)c(=O)[nH]c2=O)c(C)c1 | -5 | 1 | 1.1 | 4 | 14
CN1C(=O)/C(=C/c2ccc(Cl)s2)C(=O)NC1=S | / | 5 | / | 63* | /
CCc1c(C)nc(N)nc1N1N=C1SCC#N | 11 | -6 | 0.9 | -2 | 0
CCOC(=O)c1cccc(C2=C(CNC(=O)c3nccs3)[C@H]3CC[C@@H](C2)N3Cc2ccccc2)c1 | / | / | / | 2 | /
CCn1ccnc1CN1CCCC(C(=O)c2cccc(C(F)(F)F)c2)C1 (centres undefined) | 16 | -5 | 0.8 | 1 | 10
COc1ccc(-n2c(O)c(C(C)=NCCN3CCNCC3)c(=O)[nH]c2=O)cc1 | 20 | -2 | 0.8 | -8 | -1
Cc1ccc2c(c1)=NC(=O)/C(=C/c1c(O)[nH]c(=O)[nH]c1=O)C=2 | / | -1 | / | 35 | /
O=C1C=CC(=O)C=C1 | / | 48* | / | 54 | /
Cc1nc2ccccc2c(=O)n1-c1ccc(Br)cc1[N+](=O)[O-] | 70* | 14 | 0.3 | -14 | 9
Cc1ccsc1/C=C1\C(=O)NC(=S)N(C)C1=O | / | 5 | / | 37 | /
O=c1[nH]c(O)c(/C=C2/C=CC(c3cc(Cl)ccc3Cl)=N2)c(=O)[nH]1 | / | 40* | / | 8 | /
CCOC(=O)c1cc2c(cn1)[nH]c1ccccc12 | 2 | -3 | 1 | 21 | 5
COc1ccc(/C=C2\C(=O)NC(=S)N(C)C2=O)cc1C | 8 | 36* | 0.9 | 4 | 6
CN1C(=O)N(C)C(=O)C2(Cc3c(ccc4ccccc34)N(C)C2)C1=O | 67* | 26 | 0.3 | 37 | 28
O=C1Nc2ccc(Br)cc2C(c2ccccc2)=NC1O (centres undefined) | / | 1 | / | -13 | /
CCCCCn1c(NC(=O)c2ccco2)c(C(=O)OCC)c2nc3ccccc3nc21 | 68* | 9 | 0.3 | 24 | 32

From PubChem BioAssay
